Test results reported in PubChem BioAssay AID504499 (Broad Institute, 2011).
Active and inactive are the calls of the source.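 Rule for the calls: active = compounds whose fitted half-maximal growth inhibition potency lies within ten times the top tested dose; inconclusive = flat inhibition of 30 to 70 percent, or poor fit; inactive = the rest.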

tested on: not listed separately; test: single-agent antifungal activity without fluconazole – CaCi-2, no fluconazole, powder samples, set 9, counter-screen for antifungal drug resistance project, dose response (AID 504499); details: C. albicans CaCi-2 growth without fluconazole, Alamar Blue, 48 h; at 26 µM (top of the series)
Procedure, shortened: (§1)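 system = C. albicans CaCi-2 | amount = inoculum at 0.00015 A600 | medium = RPMI synthetic defined growth medium without fluconazole | schedule = Yeast–compound growth 48 h, 37 °C, then Alamar Blue 2 h | benchmarks = geldanamycin positive control | signal = Alamar Blue fluorescence, 544/590 nm | evaluation = relative yeast growth derived from Alamar Blue fluorescence signal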

Compound | growth change, negative = inhibition
CCc1nn(CC(=O)OC)c2ccccc12 | -15.4% (inactive)
COC(=O)Cn1nc(-c2cscn2)c2ccccc21 | -11.4% (inactive)
COC(=O)Cn1nc(C2CCCCC2)c2ccccc21 | -13.2% (inactive)
COC(=O)Cn1nc(-c2cnco2)c2ccccc21 | 22% (inactive)
c1ccc(-c2nn(Cc3nnco3)c3ccccc23)cc1 | 18.3% (inactive)
COC(=O)Cn1nc(-c2ccccc2)c2cccnc21 | -7.57% (inactive)
CC1CCN(CCn2c3ccccc3c3nc4n(c(=O)c32)CCS4)CC1 | 2.22% (inactive)
O=C(Cn1c2ccccc2c2nc3n(c(=O)c21)CCS3)N1CCC(F)(F)CC1 | 5.44% (inactive)
O=C(O)Cn1c2ccc(F)cc2c2nc3n(c(=O)c21)CCS3 | -15.5% (inactive)
COC(=O)Cn1nc(C2CC2)c2ccccc21 | 4% (inactive)
COC(=O)Cn1nc(-c2cccnc2)c2ccccc21 | 1.88% (inactive)
COC(=O)Cn1nc(-c2cccc(F)c2)c2ccccc21 | -24.6% (inactive)
CN1CCN(C(=O)Cn2c3ccccc3c3nc4n(c(=O)c32)CCS4)CC1 | 2.02% (inactive)
O=C(Cn1c2ccccc2c2nc3n(c(=O)c21)CCS3)N1CC=CC1 | 6.32% (inactive)
O=C(O)Cn1c2ccccc2c2nc3n(c(=O)c21)CCS3 | 31.2% (inactive)
O=C(Cn1c2ccccc2c2nc3n(c(=O)c21)CCS3)N1CCC(F)(F)C1 | 5.06% (inactive)
O=C(Cn1c2ccc(F)cc2c2nc3n(c(=O)c21)CCS3)N1CCC(F)(F)C1 | -1.64% (inactive)
CC1(O)CN(C(=O)Cn2c3ccccc3c3nc4n(c(=O)c32)CCS4)C1 | 5.26% (inactive)
COC(=O)Cn1nc(C(C)(C)C)c2ccccc21 | 6.09% (inactive)
COC(=O)n1nc(-c2ccccc2)c2ccccc21 | -9.34% (inactive)
O=C(Cn1c2ccc(F)cc2c2nc3n(c(=O)c21)CCS3)N1CC=CC1 | 2.91% (inactive)
COC(=O)Cn1nc(-c2cccc(OC)c2)c2ccccc21 | -28.4% (inactive)
O=C(Cn1c2ccccc2c2nc3n(c(=O)c21)CCS3)N1CCCCC1 | -17.6% (inactive)
O=C(Cn1c2ccccc2c2nc3n(c(=O)c21)CCS3)N1CCCC1 | -33.3% (inactive)
O=C(Cn1c2ccc(F)cc2c2nc3n(c(=O)c21)CCS3)N1CCC(F)(F)CC1 | -9.87% (inactive)
COC(=O)Cn1nc(-c2cccc(C)c2)c2ccccc21 | -23.2% (inactive)

tested on: C. albicans CaCi-2 (fluconazole-resistant clinical isolate) growth without fluconazole, Alamar Blue, 48 h; test: as above; details: not given
Procedure, shortened: as §1

Compound | AC50 [µM]
COC(=O)Cn1c2ccc(F)cc2c2nc3n(c(=O)c21)CCS3 | 19.4
